bIAP inh: blocks bovine intestinal alkaline phosphatase activity; 190,000 tested, under 10 active; purified bovine IAP, CDP-star luminescence, 30 min; inhibition, % at 20 µM;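 active means over 50% inhibition of intestinal alkaline phosphatase at 20 µM in the single-dose screen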
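Assay system: bovine IAP enzyme; medium: DEA buffer 100 mM, pH 9.8, with MgCl2 1.0 mM, ZnCl2 0.02 mM; doses: 20 µM single dose; incubation: enzyme reaction for 30 min at room temperature; detection: CDP-star luminescence signal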
hIAP act: increases human intestinal alkaline phosphatase activity; P09923; purified human IAP, CDP-Star luminescence, 30 min; stronger effect = higher value; 1 = vehicle-only enzyme, 0 = enzyme-free background; activation factor at 10 µM; 0.16% of 330,000 active; AID 2524;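 active means activation factor of the enzyme at least 2-fold when tested at 20 µM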
Target sequence (P09923 whole entry, looked up): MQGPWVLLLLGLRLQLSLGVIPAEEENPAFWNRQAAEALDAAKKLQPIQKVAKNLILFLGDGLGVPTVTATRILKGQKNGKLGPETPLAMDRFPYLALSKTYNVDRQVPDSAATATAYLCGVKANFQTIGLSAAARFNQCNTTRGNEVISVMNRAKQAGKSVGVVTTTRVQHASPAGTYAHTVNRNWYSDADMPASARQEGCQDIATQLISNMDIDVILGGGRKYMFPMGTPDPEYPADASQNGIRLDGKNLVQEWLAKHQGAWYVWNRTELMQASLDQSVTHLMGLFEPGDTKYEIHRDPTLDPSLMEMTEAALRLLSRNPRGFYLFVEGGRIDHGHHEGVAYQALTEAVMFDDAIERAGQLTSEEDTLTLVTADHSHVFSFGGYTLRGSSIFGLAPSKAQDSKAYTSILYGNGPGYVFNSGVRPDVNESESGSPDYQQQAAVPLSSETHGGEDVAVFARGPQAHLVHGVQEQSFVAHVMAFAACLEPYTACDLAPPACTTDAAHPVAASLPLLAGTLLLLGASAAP
mIAP inh: blocks mouse intestinal alkaline phosphatase; inhibition, % at 10 µM; AID 2806; 0.2% of 330,000 active; purified mouse IAP, CDP-Star luminescence, 30 min;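 active means inhibition of at least 40% at 10 µM in the primary screen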
bIAP activator: intestinal alkaline phosphatase (bovine) activation | purified bovine IAP, CDP-star luminescence, 30 min; stronger effect = higher value; fold of DMSO-control signal, blank-subtracted | activation factor at 20 µM | 0.17% of 200,000 active | AID 1016;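 active means activation factor of 2 or more at 20 µM, a signal rise over negative controls twice the positive control's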
mIAP activ: mouse IAP activation. activation factor at 10 µM. muIAP, CDP-Star luminescence, 30 min; stronger effect = higher value; 1 = vehicle-only enzyme signal, 0 = enzyme-free wells. 0.24% of 330,000 active;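 active means activation factor of at least 2 at 20 µM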
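System: Mouse IAP enzyme | Also added: CDP-Star substrate | Dosing: Compounds dispensed in DMSO | Schedule: 30 min enzyme-substrate-compound incubation at room temperature | Technique: Chemiluminescence readout | Control set: DMSO-only wells and no-enzyme negative control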
hIAP block: blocks human intestinal alkaline phosphatase | P09923 | purified IAP, CDP-Star luminescence, 30 min | inhibition, % at 10 µM | 0.12% of 330,000 active | AID 2544;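 active means inhibition reaching a set limit with compound at 10 µM in the primary screen, cut at about 35% in these data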
Hits are given with their value; 0 = inactive; - = no result shown. Rows were chosen to be rich in hits. Some 0.72% of all compounds tested hit in one or more screens of this group.

SMILES	bIAP inh	hIAP act	mIAP inh	bIAP activator	mIAP activ	hIAP block
O=C(Nc1cccc(-c2cccc(F)c2)c1)C1CCN(CC2CCOC2)CC1 (centres undefined)	-	0	0	-	0	0
O=C(/C=C/c1ccco1)NCc1ccc(F)cc1	0	0	0	0	0	0
Fc1c(F)c(F)c(N/N=C/c2c[nH]c3ccccc23)c(F)c1F	0	0	0	2.7	0	0
COc1ccccc1Nc1nc(-c2cccs2)cs1	0	0	42.6	0	0	0
CCOc1ccc(N2CC(C(=O)NCCc3c[nH]c4ccc(C)cc34)CC2=O)cc1 (centres undefined)	-	0	0	-	0	0
CC(NC(=S)NCCc1ccccc1)C(c1cccs1)N1CCN(Cc2ccccc2)CC1 (centres undefined)	-	0	0	0	5.3	0
CC(C)c1ccc(NC(=O)C(c2ccc3c(c2)OCO3)N2CCN(C(=O)c3ccco3)CC2)cc1 (centres undefined)	0	0	0	0	2.07	0
CC(C)(C)c1ccc(NC(=O)Nc2ccc(OCC(=O)N3CCOCC3)cc2)cc1	0	0	0	0	2.1	0
COc1ccc(OC)c(NC(=S)NCCC(c2ccccc2)c2ccccc2)c1	-	0	0	-	2.59	0
Cc1ccc(C(=O)C(NC(=O)c2ccco2)Nc2sc3c(c2C(N)=O)CCCC3)cc1 (centres undefined)	0	0	0	3.6	0	0
CCCn1c(C(O)c2ccc3c(c2)OCO3)nc2ccccc21 (centres undefined)	0	0	0	5.8	0	0
O=C(Oc1cc(=O)oc2ccccc12)c1cccnc1Cl	0	0	0	2.4	0	0
CC(C)=CCC/C(C)=C/CNC(=O)C[C@H]1C[C@H](C(=O)N2CCCCC2)[C@@]2(C)c3[nH]c4ccc(Cl)cc4c3CCN2C1=O	-	-	0	-	0	-
Cc1ccc(-c2noc(CCC(=O)N3CCCc4ccccc43)n2)cc1	0	0	0	0	0	0
Fc1ccc(CNC(=S)NCc2ccccc2)cc1	-	0	0	-	0	0
Cc1cc2cc(CNC(=S)NCc3ccccc3)ccc2n1C	0	0	0	0	2.29	0
COc1ccc(NC(=O)CN(c2cc(C)cc(C)c2)S(=O)(=O)c2c(C)noc2C)cc1	0	0	0	0	0	0
C=C(C)C(=O)OCC(C)C	-	0	0	-	0	0
COc1cc(C2CC(c3cccnc3)=NN2c2ccc(F)cc2)cc(OC)c1OC (centres undefined)	0	0	0	0	2.23	0
O=C(Nc1ccc2c(c1)CCC2)Nc1ccccc1F	-	0	0	-	2	0
Cc1cccc(NC(=O)COC(=O)c2ccccc2-c2nc3ccccc3s2)c1C	0	0	0	5.2	0	0
Cc1cccc(NC(=O)C2CCCN(c3ncnc4c3nc3n4CCCCC3)C2)n1 (centres undefined)	-	0	0	-	0	0
CC(=O)c1cccc(NC(=S)NCc2ccccc2)c1	-	0	0	-	0	0
CC(C)Cn1c(N)c(C(=O)COC(=O)c2nccnc2N)c(=O)n(C)c1=O	-	0	48	-	0	0
CCOc1ccc(C(=O)OCC(=O)N2CCCC2)cc1	-	0	0	-	0	0
SMILES	bIAP inh	hIAP act	mIAP inh	bIAP activator	mIAP activ	hIAP block
CSc1cccc(NC(=O)NCc2cccc(CNC(=O)Nc3cccc(SC)c3)c2)c1	-	0	0	-	2.09	0
S=C(Nc1ccc(Oc2ccccc2)cc1)N1CCN(c2ccccn2)CC1	0	0	0	0	0	0
NC1=NC2(CCCCC2)N=C(Nc2ccc(F)cc2F)N1	0	0	0	0	0	0
CCN(CC)/C(N)=N/c1nc(C)cc(C)n1	0	0	0	0	0	0
Brc1cccc(C2Nc3cccc4cccc(c34)N2)c1	-	0	0	-	0	0
Cc1c(C(=O)O)sc2nc3n(c(=O)c12)CCC(C)CC3 (centres undefined)	0	0	41	0	0	0
CCCCN1C(=O)C(=O)N(CC(=O)Nc2cc(OCC)c(N3CCOCC3)cc2OCC)C1=O	0	0	0	0	0	0
FC(F)Oc1ccc(NC(=S)NCc2ccccc2)cc1Cl	0	0	0	0	2.2	0
O=C(Nc1ccc(Cl)cc1)OCc1cn(-c2ccccc2)nn1	0	0	0	0	0	0
CCOc1ccc(OCCCC(=O)NCCc2ccc(OC)cc2)cc1	-	0	0	-	0	0
COc1cc(NC(=S)NCCCN2CCOCC2)cc(OC)c1	0	0	0	0	0	0
